Key:
Adenosine receptor A2a [1] = target: T1, Adenosine receptor A2a (Homo sapiens, UniProt P29274); test: Displacement of [3H]2-[p(2-carboxyethyl)phenyl-ethylamino]-5'-N-ethylcarboxamido-adenosine from human adenosine A2A receptor stably expressed in HEK293 cell membrane by radioligand binding assay; assay type: cell membranes
Adenosine receptor A3 [2] = target: T2, Adenosine receptor A3 (Homo sapiens, UniProt P0DMS8); test: Displacement of [125I]N6-(4-amino-3-iodobenzyl)adenosine-5'-N-methyl-uronamide from human adenosine A3 receptor stably expressed in CHO cell membrane by radioligand binding assay; assay type: cell membranes
T2 sequence (P0DMS8 whole entry): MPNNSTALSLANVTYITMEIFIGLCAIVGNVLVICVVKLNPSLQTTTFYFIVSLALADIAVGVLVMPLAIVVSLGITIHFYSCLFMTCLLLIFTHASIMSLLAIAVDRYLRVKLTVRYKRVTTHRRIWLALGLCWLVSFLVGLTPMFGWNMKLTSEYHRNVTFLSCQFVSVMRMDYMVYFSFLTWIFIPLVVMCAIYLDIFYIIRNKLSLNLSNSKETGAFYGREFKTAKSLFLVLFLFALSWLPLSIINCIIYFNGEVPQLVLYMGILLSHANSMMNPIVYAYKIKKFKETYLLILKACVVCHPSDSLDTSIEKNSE

[3] = target: T3, Adenosine receptor A1 (Homo sapiens) (UniProt P30542); test: Displacement of [3H]N6-R-phenylisopropyladenosine from human adenosine A1 receptor stably expressed in CHO cell membrane at 10 uM by radioligand binding assay; assay type: cell membranes
T3 sequence (whole entry): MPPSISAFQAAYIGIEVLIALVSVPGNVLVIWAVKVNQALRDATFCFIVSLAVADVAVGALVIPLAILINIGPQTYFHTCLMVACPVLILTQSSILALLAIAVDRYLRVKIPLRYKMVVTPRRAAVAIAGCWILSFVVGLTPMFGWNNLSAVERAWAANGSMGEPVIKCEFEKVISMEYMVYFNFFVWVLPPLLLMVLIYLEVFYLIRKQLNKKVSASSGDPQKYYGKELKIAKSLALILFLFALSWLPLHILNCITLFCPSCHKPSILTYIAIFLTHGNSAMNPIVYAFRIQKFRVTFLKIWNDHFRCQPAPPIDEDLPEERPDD

Adenosine receptor A2a [4] = target: T1, Adenosine receptor A2a; test: Displacement of [3H]2-[p(2-carboxyethyl)phenyl-ethylamino]-5'-N-ethylcarboxamido-adenosine from human adenosine A2A receptor stably expressed in HEK293 cell membrane at 10 uM by radioligand binding assay; assay type: cell membranes
Mus musculus [5] = test: Antineuropathic pain activity in mouse chronic constriction injury model of neuropathic pain assessed as reversal of reduction in paw withdrawal threshold of ipsilateral hind paw at 3 umol/kg, po dosed on day 7 after sciatic nerve ligation and measured at 1 hrs; assay type: functional
Outline: (§1)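 Paw withdrawal threshold (g) measured at 1 h or 3 h after treatment, at day 7 (D7/BL) and at D0. % effect = [PWT at post-treatment time − PWT at D7/BL] / [PWT at D0 − PWT at D7/BL] × 100. Significance set at P<0.05. Procedures otherwise follow earlier work under IASP/NIH animal welfare guidelines.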

Mus musculus [6] = test: Antineuropathic pain activity in mouse chronic constriction injury model of neuropathic pain assessed as reversal of reduction in paw withdrawal threshold of ipsilateral hind paw at 3 umol/kg, po dosed on day 7 after sciatic nerve ligation and measured at 3 hrs; assay type: functional; design: scale not given: the % may be the effect or the level left; outline: as §1
Mus musculus [7] = test: Induction of mechano-allodynia in mouse chronic constriction injury model of neuropathic pain assessed as paw withdrawal threshold on contralateral side at 3 umol/kg, po; assay type: organism-based; conditions: in vivo
Homo sapiens = species on record: Homo sapiens; test: Selectivity ratio for human A3 adenosine receptor to human A2A adenosine receptor
Adenosine receptor A3 [8] = target: T4, Adenosine receptor A3 (Mus musculus, UniProt Q61618); test: Displacement of [125I]N6-(4-amino-3-iodobenzyl)adenosine-5'-N-methyl-uronamide from mouse adenosine A3 receptor stably expressed in CHO cell membrane by radioligand binding assay; assay type: cell membranes
T4 sequence (Q61618 whole entry): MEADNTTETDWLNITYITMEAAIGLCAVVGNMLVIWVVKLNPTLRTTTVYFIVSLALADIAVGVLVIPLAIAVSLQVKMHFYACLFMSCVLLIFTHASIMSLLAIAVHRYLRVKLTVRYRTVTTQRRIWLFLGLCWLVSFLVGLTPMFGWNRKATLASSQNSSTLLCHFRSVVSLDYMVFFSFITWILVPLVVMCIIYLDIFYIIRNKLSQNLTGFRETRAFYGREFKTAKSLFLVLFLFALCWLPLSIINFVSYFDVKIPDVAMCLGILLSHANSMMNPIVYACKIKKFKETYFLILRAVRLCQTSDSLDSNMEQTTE

PC-12 = test: Displacement of [3H]DTG from rat sigma 2 receptor in PC12 cells incubated for 2 hrs by liquid scintillation counting method; assay type: cell-based; conditions: dose or concentration not given here
[9] = target: Histamine H2 receptor (Homo sapiens) (UniProt P25021); test: Displacement of [3H]tiotidine from H2 histamine receptor (unknown origin) expressed in cells at 10 uM incubated for […] by scintillation counting method; assay type: cell-based
Sequence of Histamine H2 receptor (Homo sapiens) (P25021 whole entry): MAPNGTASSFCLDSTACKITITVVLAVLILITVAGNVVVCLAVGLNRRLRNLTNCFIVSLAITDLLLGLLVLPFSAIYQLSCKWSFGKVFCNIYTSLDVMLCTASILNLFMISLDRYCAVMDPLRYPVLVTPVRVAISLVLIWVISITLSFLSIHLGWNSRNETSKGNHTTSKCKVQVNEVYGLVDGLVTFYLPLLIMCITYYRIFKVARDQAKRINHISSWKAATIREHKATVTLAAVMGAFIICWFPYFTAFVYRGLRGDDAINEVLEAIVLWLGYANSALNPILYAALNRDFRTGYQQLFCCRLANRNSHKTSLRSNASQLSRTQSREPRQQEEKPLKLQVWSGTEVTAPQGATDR

[10] = target: Translocator protein (Rattus norvegicus) (UniProt P16257); test: Displacement of [3H]flunitrazepam from rat brain benzodiazepine receptor TSPO incubated for […] by liquid scintillation counting method
Sequence of Translocator protein (Rattus norvegicus) (P16257 whole entry, looked up): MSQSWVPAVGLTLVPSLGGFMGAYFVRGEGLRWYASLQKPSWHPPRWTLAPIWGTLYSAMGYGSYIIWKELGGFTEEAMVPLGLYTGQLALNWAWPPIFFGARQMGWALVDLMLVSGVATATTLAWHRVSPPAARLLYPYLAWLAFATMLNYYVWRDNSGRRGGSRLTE

T1 sequence (P29274 whole entry): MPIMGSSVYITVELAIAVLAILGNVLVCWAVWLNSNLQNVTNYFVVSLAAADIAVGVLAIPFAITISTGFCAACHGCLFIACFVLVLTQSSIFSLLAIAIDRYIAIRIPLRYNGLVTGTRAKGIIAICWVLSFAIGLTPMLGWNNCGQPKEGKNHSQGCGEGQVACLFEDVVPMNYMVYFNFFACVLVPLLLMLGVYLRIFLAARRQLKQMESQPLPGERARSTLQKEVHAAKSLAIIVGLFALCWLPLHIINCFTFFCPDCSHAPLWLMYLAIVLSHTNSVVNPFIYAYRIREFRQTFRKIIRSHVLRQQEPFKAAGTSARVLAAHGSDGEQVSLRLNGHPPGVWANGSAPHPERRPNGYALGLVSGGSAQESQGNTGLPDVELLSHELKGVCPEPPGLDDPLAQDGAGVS

Row | Compound | Ki (Adenosine receptor A2a [1]) [nM] | Ki (Adenosine receptor A3 [2]) [nM] | inhibition [3] [%] | inhibition (Adenosine receptor A2a [4]) [%] | Emax at 3 µmol/kg (Mus musculus [5]) [%] | Activity (Mus musculus [6]) [%] | Activity (Mus musculus [7]) | Selectivity ratio (Homo sapiens) | Ki (Adenosine receptor A3 [8]) [nM] | inhibition (PC-12) [%] | inhibition [9] [%] | inhibition [10] [%]
1 | CNC(=O)[C@@]12C[C@@H]1[C@@H](n1cnc3c(NCCc4ccccc4)nc(N=[N+]=[N-])nc31)[C@H](O)[C@@H]2O | 1110 | 0.85 | 93 | – | – | – | – | – | – | – | – | –
2 | CNC(=O)[C@@]12C[C@@H]1[C@@H](n1cnc3c(NCc4cccc(Cl)c4)nc(N=[N+]=[N-])nc31)[C@H](O)[C@@H]2O | 2770 | 1.08 | – | – | – | – | – | – | – | – | – | –
3 | CCNc1nc(I)nc2c1ncn2[C@H]1[C@H](O)[C@H](O)[C@]2(C(=O)NC)C[C@H]12 | – | 1.22 | – | 11 | – | – | – | – | – | – | – | –
4 | CCNc1nc(-n2cc(-c3ccc(Cl)s3)nn2)nc2c1ncn2[C@H]1[C@H](O)[C@H](O)[C@]2(C(=O)NC)C[C@H]12 | – | 1.22 | – | 32 | 84.9 | 17.9 | Non-toxic | – | – | – | – | –
5 | CNC(=O)[C@@]12C[C@@H]1[C@@H](n1cnc3c(NCCc4ccccc4)nc(-n4cc(-c5ccc(Cl)s5)nn4)nc31)[C@H](O)[C@@H]2O | – | 6.66 | 58 | – | 94.1 | 82.9 | Non-toxic | – | – | – | – | –
6 | CCNc1nc(N=[N+]=[N-])nc2c1ncn2[C@H]1[C@H](O)[C@H](O)[C@]2(C(=O)NC)C[C@H]12 | – | 0.69 | – | 11 | – | – | – | – | – | – | – | –
7 | CNC(=O)[C@@]12CC1[C@@H](n1cnc3c(NC)nc(C#Cc4ccccc4)nc31)[C@H](O)[C@@H]2O (single isomer, unassigned) | – | – | – | – | – | – | – | > 3000 | – | – | – | –
8 | CNC(=O)[C@@]12C[C@@H]1[C@@H](n1cnc3c(NC4CCC4)nc(-n4cc(-c5ccc(Cl)s5)nn4)nc31)[C@H](O)[C@@H]2O | – | 7.05 | – | – | 90.7 | 85.2 | Non-toxic | – | – | – | – | –
9 | CNC(=O)[C@@]12C[C@@H]1[C@@H](n1cnc3c(NC)nc(-n4cc(-c5ncccn5)nn4)nc31)[C@H](O)[C@@H]2O | – | 3.48 | 14 | 27 | 92.7 | 36.2 | Non-toxic | – | 334 | – | – | –
10 | CNC(=O)[C@@]12C[C@@H]1[C@@H](n1cnc3c(NC)nc(-n4cc(-c5cc6ccccc6o5)nn4)nc31)[C@H](O)[C@@H]2O | – | 1.25 | 12 | 40 | 74 | 22.3 | Non-toxic | – | – | – | – | –
11 | CNC(=O)[C@@]12C[C@@H]1[C@@H](n1cnc3c(NC)nc(-n4cc(-c5ccco5)nn4)nc31)[C@H](O)[C@@H]2O | – | 0.96 | – | 51 | 65.3 | 21.1 | Non-toxic | – | – | 50 | 50 | –
12 | CNC(=O)[C@@]12C[C@@H]1[C@@H](n1cnc3c(NC)nc(-n4cc(-c5ccc(Cl)s5)nn4)nc31)[C@H](O)[C@@H]2O | – | 0.73 | 27 | 34 | 66.8 | 8.4 | Non-toxic | – | – | 62 | – | 54
13 | CNC(=O)[C@@]12C[C@@H]1[C@@H](n1cnc3c(NC)nc(-n4cc(-c5ccc(Br)s5)nn4)nc31)[C@H](O)[C@@H]2O | – | 0.58 | – | 7 | 69.1 | 13.5 | Non-toxic | – | – | – | – | –
14 | CNC(=O)[C@@]12C[C@@H]1[C@@H](n1cnc3c(NC)nc(-n4cc(-c5cnccn5)nn4)nc31)[C@H](O)[C@@H]2O | – | 2.21 | 25 | 8 | 76.6 | 26.6 | Non-toxic | – | – | – | – | –
15 | CNC(=O)[C@@]12C[C@@H]1[C@@H](n1cnc3c(NC4CCC4)nc(I)nc31)[C@H](O)[C@@H]2O | > 10000 | 1.53 | – | – | – | – | – | – | – | – | – | –
16 | CNC(=O)[C@@]12C[C@@H]1[C@@H](n1cnc3c(NC)nc(-n4cc(-c5cnn(C)c5)nn4)nc31)[C@H](O)[C@@H]2O | – | 2.16 | 2 | 1 | 82.5 | 19.1 | Non-toxic | – | – | – | – | –
17 | CNC(=O)[C@@]12C[C@@H]1[C@@H](n1cnc3c(NC)nc(N=[N+]=[N-])nc31)[C@H](O)[C@@H]2O | – | 0.54 | – | 1 | – | – | – | – | – | – | – | –
18 | CNC(=O)[C@@]12C[C@@H]1[C@@H](n1cnc3c(NC)nc(-n4cc(-c5ccccc5)nn4)nc31)[C@H](O)[C@@H]2O | – | 0.96 | – | 35 | 77.4 | 27.5 | Non-toxic | – | – | – | – | –
19 | CNC(=O)[C@@]12C[C@@H]1[C@@H](n1cnc3c(NC)nc(-n4cc(-c5ccccc5Cl)nn4)nc31)[C@H](O)[C@@H]2O | – | 0.95 | – | 31 | 69.1 | 7.9 | Non-toxic | – | – | – | – | –
20 | CNC(=O)[C@@]12C[C@@H]1[C@@H](n1cnc3c(NC4CCC4)nc(N=[N+]=[N-])nc31)[C@H](O)[C@@H]2O | – | 0.85 | – | 46 | – | – | – | – | – | – | – | –
21 | CNC(=O)[C@@]12C[C@@H]1[C@@H](n1cnc3c(NCCc4ccccc4)nc(I)nc31)[C@H](O)[C@@H]2O | – | 0.91 | 68 | 42 | – | – | – | – | – | – | – | –
22 | CNC(=O)[C@@]12C[C@@H]1[C@@H](n1cnc3c(NC)nc(-n4cc(-c5ccc(F)c(F)c5)nn4)nc31)[C@H](O)[C@@H]2O | – | 1.06 | – | 39 | 75.2 | 27 | Non-toxic | – | – | – | – | –
23 | CNC(=O)[C@@]12C[C@@H]1[C@@H](n1cnc3c(NC)nc(-n4cc(-c5ccccn5)nn4)nc31)[C@H](O)[C@@H]2O | – | 1.84 | 29 | 26 | 60.9 | 21.1 | Non-toxic | – | – | – | – | –

Reference: ChEMBL document CHEMBL3745601 (Medchemcomm, 2015)
